In ChEMBL document CHEMBL5321262, “Antiviral Activity of Cannabidiolic Acid and Its Methyl Ester against SARS-CoV-2” (J Nat Prod, 2023):
The source made the active and inactive calls. The calls are words filed in the database; no cut-off is given here.

Legend:
[1] = Cytotoxicity against African green monkey Vero E6 cells measured after 72 hrs by LDH assay; type: toxicity, cell-based, Vero C1008; conditions: chlorocebus sabaeus
In short: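 Vero E6 seeded at 2 × 10^4 cells/well and held overnight at 37 °C, 5% CO2. Compounds added at final 2.3–300.0 µM (8 two-fold steps) with DMSO fixed at 0.5% v/v. After 72 h, LDH-WST read-out at 490 nm, with % cytotoxicity taken against DMSO control. CC50 from nonlinear dose–response regression.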

[2] = test system: SARS-CoV-2; experiment: Antiviral activity against SARS-CoV-2 Italian strain PV10734 infected in African green monkey Vero E6 cells assessed as reduction in virus-induced cytopathic effect preincubated with virus for 1 hr followed by infection with cells and measured after 72 hrs by microscopic analysis; type: functional, organism-based; conditions: Severe acute respiratory syndrome coronavirus 2, time 73.0 hrs
[3] = test system: SARS-CoV-2; experiment: Antiviral activity against SARS-CoV-2 Italian strain PV10734 infected in African green monkey Vero E6 cells assessed as reduction in virus titers of progeny virus in supernatant measured after 72 hrs by CPE assay; type: functional, organism-based; conditions: Severe acute respiratory syndrome coronavirus 2, PV10734, Vero C1008, 72 h
[4] = test system: SARS-CoV-2; experiment: Antiviral activity against SARS-CoV-2 Italian strain PV10734 infected in African green monkey Vero E6 cells assessed as reduction in viral replication at 37.5 uM measured at 72 hrs post-infection by qRT-PCR analysis; type: functional, organism-based; conditions: Severe acute respiratory syndrome coronavirus 2
[5] = test system: SARS-CoV-2; experiment: Antiviral activity against SARS-CoV-2 Italian strain PV10734 infected in African green monkey Vero E6 cells assessed as reduction in virus-induced cytopathic effect at 37.5 uM preincubated with virus for 1 hr followed by infection with cells and measured after 72 hrs by microscopic analysis; type: functional, organism-based; conditions: Severe acute respiratory syndrome coronavirus 2, time 73.0 hrs
[6] = test system: SARS-CoV-2; experiment: Antiviral activity against SARS-CoV-2 Italian strain PV10734 infected in African green monkey Vero E6 cells assessed as inhibition of virus titers of progeny virus in supernatant at 37.5 uM measured after 72 hrs by CPE assay relative to control; type: functional; conditions: Severe acute respiratory syndrome coronavirus 2, PV10734, Vero C1008
[7] = Stability of compound in African green monkey Vero E6 cell lysates assessed as decarboxylation at 37.5 uM measured upto 30 mins by UHPLC-HRMS analysis; type: ADME, subcellular; conditions: chlorocebus sabaeus, vero c1008, 0.5 h
[8] = Stability of compound in cell culture media at 37.5 uM measured upto 30 mins by UHPLC-HRMS analysis; type: physicochemical; conditions: 0.5 h
[9] = test system: SARS-CoV-2; experiment: Antiviral activity against SARS-CoV-2 Italian strain PV10734 infected in African green monkey Vero E6 cells assessed as reduction in virus-induced cytopathic effect at 75 uM preincubated with virus for 1 hr followed by infection with cells and measured after 72 hrs by microscopic analysis; type: functional, organism-based; conditions: Severe acute respiratory syndrome coronavirus 2, time 73.0 hrs
[10] = test system: SARS-CoV-2; experiment: Antiviral activity against SARS-CoV-2 Italian strain PV10734 infected in African green monkey Vero E6 cells assessed as inhibition of virus titers of progeny virus in supernatant at 75 uM measured after 72 hrs by CPE assay relative to control; type: functional; conditions: Severe acute respiratory syndrome coronavirus 2, PV10734, Vero C1008
[11] = test system: SARS-CoV-2; experiment: Antiviral activity against SARS-CoV-2 Italian strain PV10734 infected in African green monkey Vero E6 cells assessed as reduction in viral replication at 75 uM measured at 72 hrs post-infection by qRT-PCR analysis; type: functional, organism-based; conditions: Severe acute respiratory syndrome coronavirus 2
[12] = Stability of compound in African green monkey Vero E6 cell lysates assessed as decarboxylation at 75 uM measured upto 30 mins by UHPLC-HRMS analysis; type: ADME, subcellular; conditions: chlorocebus sabaeus, vero c1008, 0.5 h

Structure (SMILES)	CC50 at 72 h [1]	Activity [2]	further results
CCCCCc1cc(O)c(C/C=C(\C)CCC=C(C)C)c(O)c1C(=O)O [CANNABIGEROLIC ACID]	43.9 µM	inactive	–
CCCc1cc(O)c(C/C=C(\C)CCC=C(C)C)c(O)c1	58.1 µM	inactive	–
C=C(C)[C@@H]1CCC(C)=C[C@H]1c1c(O)cc(CCCCC)c(C(=O)OC)c1O	52.4 µM	–	IC50 [3]: 18.4 µM; Activity [4]: Active; Activity [5]: Active; inhibition at 37.5 µM [6]: > 90%; Stability [7]: Stable; Stability [8]: Stable
CCCCCc1cc(O)c2c(c1)OC(C)(CCC=C(C)C)C=C2 (stereo not given) [CANNABICHROMENE]	59.3 µM	inactive	–
C=C(C)[C@@H]1CCC(C)=C[C@H]1c1c(O)cc(CCC)cc1O [CANNABIDIVARIN]	26 µM	inactive	–
C=C(C)[C@@H]1CCC(C)=C[C@H]1c1c(O)cc(CCCCC)c(C(=O)O)c1O [CANNABIDIOLIC ACID]	119 µM	–	Activity [9]: Active; IC50 [3]: 42.7 µM; inhibition at 75 µM [10]: > 90%; Activity [11]: Active; Stability [12]: Unstable
C=C(C)[C@@H]1CCC(C)=C[C@H]1c1c(O)cc(CCCCC)cc1O [CANNABIDIOL]	28.9 µM	inactive	–
CCCCCc1cc(O)c(C/C=C(\C)CCC=C(C)C)c(O)c1 [CANNABIGEROL]	58 µM	inactive	–
